These results are taken from article PMC5858725 (Biochemistry, 2017).

Where two headings read alike, the source gives them in different places.

The subject of data set [1] is WT CYP3A4. Conditions: cited from earlier work.
For data set [2], the target named is T1, opt-WT CYP3A4 (Homo sapiens, UniProt P08684). The experiment in a line: Stopped flow ligand binding kinetics, opt-WT CYP3A4. Conditions: for Percentage of absorbance change observed during the fast kinetic phase / Percentage of absorbance change observed during the slow kinetic phase: 40 μM ligand.
Data set [3] concerns the target T2, Cys-less CYP3A4 (Homo sapiens, UniProt P08684, C239T/C377A/C468S/C58A/C64M/C98A). The experiment in a line: Stopped flow ligand binding kinetics, Cys-less CYP3A4. As to conditions: for Percentage of absorbance change observed during the fast kinetic phase / Percentage of absorbance change observed during the slow kinetic phase: 40 μM ligand.
For data set [4], the system named is WT CYP3A4. Description: Stopped flow ligand binding kinetics, WT CYP3A4. As to conditions: for Percentage of absorbance change observed during the fast kinetic phase / Percentage of absorbance change observed during the slow kinetic phase: 40 μM ligand. Set-up: species or system human.
Data set [5] addresses T2, Cys-less CYP3A4. The experiment in a line: BFC O-debenzylase activity in reconstituted system with CPR. As to conditions: 0.1–0.6 M phosphate pH 7.4, all studied conditions; relative to WT and opt-WT. The format is biochemical. The essentials: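 N-terminally truncated (Δ3–22) CYP3A4 carrying C58A/C64M/C98A/C239T/C377A/C468S, co-expressed with GroESL in E. coli C41(DE3). […] Lipid-free reconstitution with rat cytochrome P450 reductase. Substrate 7-benzyloxy(4-trifluoromethyl)coumarin, O-debenzylated to a fluorescent product that is read fluorimetrically.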

Data set [6] addresses T2, Cys-less CYP3A4.
In data set [7] the target is T1, opt-WT CYP3A4.
Data set [8] concerns CPR. The experiment in a line: Kinetics of CYP3A4 reduction with CPR. As to conditions: anaerobic. Type of data set: biochemical, rat.
Setting [9] is: 2 μM CYP3A4 mixed with 40 μM ligand, 0.6 M phosphate pH 7.4.
Setting [10] is: CO-saturated 0.1 M phosphate pH 7.4, 1 μM CYP3A4 and CPR, 30 μM MDZ, 100 μM NADPH.

For the molecule `Cc1ncc2n1-c1ccc(Cl)cc1C(c1ccccc1F)=NC2` [MDZ, midazolam], the Kd is 4800 nM in data set [1] (read-out: Equilibrium Titrations, Ks, 0.1 M phosphate, determined previously) and 1800 nM in data set [1] (read-out: Equilibrium Titrations, Ks, 0.6 M phosphate, determined previously). The entries for the “Ligand Binding Kinetics, kfast” value in data set [2] (setting [9]), in data set [3] (setting [9]) and in data set [4] (setting [9]) were 0.26 ± 0.03 s⁻¹, 0.27 ± 0.02 s⁻¹ and 3.4 ± 0.3 s⁻¹, respectively. The “Ligand Binding Kinetics, kslow” value in data set [2] (setting [9]) came to 0.027 ± 0.004 s⁻¹; in data set [3] (setting [9]) it was 0.036 ± 0.003 s⁻¹; in data set [4] (setting [9]), 0.23 ± 0.04 s⁻¹. The “Percentage of absorbance change observed during the fast kinetic phase” value in data set [2] (0.1 M phosphate pH 7.4) is 43%; in data set [2] (0.6 M phosphate pH 7.4) it was 49%; in data set [3] (0.1 M phosphate pH 7.4) it was 40%; in data set [3] (0.6 M phosphate pH 7.4), 43%; in data set [4] (0.1 M phosphate pH 7.4), 70%; in data set [4] (0.6 M phosphate pH 7.4), 82%. The “Percentage of absorbance change observed during the slow kinetic phase” value in data set [2] (0.1 M phosphate pH 7.4) is reported as 57%; in data set [2] (0.6 M phosphate pH 7.4), 51%; in data set [3] (0.1 M phosphate pH 7.4) it was 60%; in data set [3] (0.6 M phosphate pH 7.4) it was 57%; in data set [4] (0.1 M phosphate pH 7.4), 30%; in data set [4] (0.6 M phosphate pH 7.4) it was 18%.

Regarding `CC(C)c1nc(CN(C)C(=O)N[C@H](C(=O)N[C@@H](Cc2ccccc2)C[C@H](O)[C@H](Cc2ccccc2)NC(=O)OCc2cncs2)C(C)C)cs1` [RIT, ritonavir], in data set [4] (0.1 M phosphate pH 7.4), the “Percentage of absorbance change observed during the fast kinetic phase” value was 70% and the “Percentage of absorbance change observed during the slow kinetic phase” value was 30%.

As for `O=c1cc(C(F)(F)F)c2ccc(OCc3ccccc3)cc2o1` [BFC, 7-benzyloxy-(4-trifluoromethyl)coumarin], the “BFC oxidation (debenzylation) by Cys-less CYP3A4, faster than WT and opt-WT” value in data set [5] is 6–8 fold.

As for `CC(C)C[C@H]1C(=O)N2CCC[C@H]2[C@]2(O)O[C@](NC(=O)[C@@H]3C=C4c5cccc6[nH]c(Br)c(c56)C[C@H]4N(C)C3)(C(C)C)C(=O)N12` [BEC, bromoergocryptine], the Kd in data set [1] (read-out: Equilibrium Titrations, Ks, determined previously) is 300 nM; in data set [6] (pH 7.4), 450 ± 60 nM; in data set [7] (pH 7.4), 770 ± 140 nM. In addition, the “affinity lower than WT (from Ks)” value in data set [6] and in data set [7] was 1.5–2 fold in each case. Also, the “Percentage of absorbance change observed during the fast kinetic phase” value was determined as 49% in data set [2] (0.1 M phosphate pH 7.4), 54% in data set [3] (0.1 M phosphate pH 7.4) and 52% in data set [4] (0.1 M phosphate pH 7.4). In addition, the “Percentage of absorbance change observed during the slow kinetic phase” value in data set [2] (0.1 M phosphate pH 7.4) is on record as 51%; in data set [3] (0.1 M phosphate pH 7.4) it was 46%; in data set [4] (0.1 M phosphate pH 7.4), 48%.

B1: Cys-less: C58A/C64M/C98A/C239T/C377A/C468S variant of CYP3A4 from codon-optimized synthetic gene (protein, UniProt P08684 2-503, looked up, variant C58A C64M C98A C239T C377A C468S)
Cytochrome P450 3A4: ALIPDLAMETWLLLAVSLVLLYLYGTHSHGLFKKLGIPGPTPLPFLGNILSYHKGFAMFDMEMHKKYGKVWGFYDGQQPVLAITDPDMIKTVLVKEAYSVFTNRRPFGPVGFMKSAISIAEDEEWKRLRSLLSPTFTSGKLKEMVPIIAQYGDVLVRNLRREAETGKPVTLKDVFGAYSMDVITSTSFGVNIDSLNNPQDPFVENTKKLLRFDFLDPFFLSITVFPFLIPILEVLNITVFPREVTNFLRKSVKRMKESRLEDTQKHRVDFLQLMIDSQNSKETESHKALSDLELVAQSIIFIFAGYETTSSVLSFIMYELATHPDVQQKLQEEIDAVLPNKAPPTYDTVLQMEYLDMVVNETLRLFPIAMRLERVAKKDVEINGMFIPKGVVVMIPSYALHRDPKYWTEPEKFLPERFSKKNKDNIDPYIYTPFGSGPRNCIGMRFALMNMKLALIRVLQNFSFKPSKETQIPLKLSLGGLLQPEKPVVLKVESRDGTVSGA
modifications: Δ3–22 truncation
As for B1, in data set [8] (setting [10]), the “First Electron Transfer from CPR, kfast” value came out at 1.22 ± 0.03 min⁻¹ and the “First Electron Transfer from CPR, kslow” value came out at 0.22 ± 0.02 min⁻¹. Also, the “First Electron Transfer from CPR, percentage of absorbance change in the fast phase” value in data set [8] (CO-saturated 0.1 M phosphate pH 7.4, 30 μM MDZ) turned out to be 64%.
